Many of the other results were omitted from the sample, so hits are more common in it than they were.
RORa inhibitor – inhibitors of human nuclear receptor RORA; AID 561; 65,000 tested, 0.43% active; P35398; CHO-K1 Gal4-RORA LBD luciferase reporter, luminescence; inhibition, % at 10 µM;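 active means inhibition above the mean of all tested compounds plus 3 SD, cut at about 52% in these data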;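 further: 0% = RORA-transfected cells with DMSO and 100% = mock-transfected cells lacking RORA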
Target sequence (P35398 whole entry, looked up, the tested form may be a part): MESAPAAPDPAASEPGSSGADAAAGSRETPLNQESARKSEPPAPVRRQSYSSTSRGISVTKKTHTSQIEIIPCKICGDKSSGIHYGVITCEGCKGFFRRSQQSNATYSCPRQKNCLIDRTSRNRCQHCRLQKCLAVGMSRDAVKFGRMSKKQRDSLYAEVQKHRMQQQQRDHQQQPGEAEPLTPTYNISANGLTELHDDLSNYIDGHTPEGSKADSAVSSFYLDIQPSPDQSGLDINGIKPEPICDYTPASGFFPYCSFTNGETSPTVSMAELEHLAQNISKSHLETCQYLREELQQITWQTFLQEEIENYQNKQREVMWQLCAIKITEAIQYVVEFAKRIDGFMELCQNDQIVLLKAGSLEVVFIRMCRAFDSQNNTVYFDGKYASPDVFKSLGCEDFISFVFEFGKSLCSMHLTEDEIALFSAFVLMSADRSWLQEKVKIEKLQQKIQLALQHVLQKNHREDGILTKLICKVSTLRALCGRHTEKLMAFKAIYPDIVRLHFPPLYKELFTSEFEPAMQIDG
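Test system: CHO-K1 cells with Gal4-hRORA LBD fusion and pG5-luc reporter / Compound: single concentration per compound, 10 µM final / Schedule: 20 h compound treatment, 37 °C / Signal: luminescence from basal luciferase reporter expression / Read-out: % inhibition / Control set: mock-transfected cells as 100%, +RORA DMSO cells as 0% / Replicates: tested once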
Starred values were filed as active, the others as inactive.

SMILES | RORa inhibitor
CC(C)C(=O)N1CCN(c2nc(-c3ccccc3)c3c(c2C#N)CCCC3)CC1 | 32.9
c1ccc(CC2CCN(Cc3nc(-c4ccccc4)no3)CC2)cc1 | 10.5
O=C(NC1CCCCC1)C1CCN(S(=O)(=O)N2CCOCC2)CC1 | 20.2
CCOC(=O)N1CCN(C(=O)CSc2nnc(Cc3ccccc3)o2)CC1 | 6.6
O=C(Cc1ccccc1)Nc1nc(-c2cccs2)cs1 | -66.7
CCCCn1c(SCc2nnc(-c3ccccc3)o2)nc2c1c(=O)n(C)c(=O)n2C | 5.9
COc1cccc2c1C(=O)c1c(O)c3c(c(O)c1C2=O)C[C@@](O)(C(=O)CO)C[C@@H]3O[C@H]1C[C@H](N)[C@H](O)[C@H](C)O1 | 63.0*
Fc1ccc(-c2nnc(NC3=NCCCCC3)o2)cc1 | 73.2*
COc1ccc(OC)c(N(CC(=O)NCCSc2ccccc2)S(C)(=O)=O)c1 | -0.4
CCc1c(C)nc2cc(-c3ccc(OC)cc3)[nH]n2c1=O | -57.8
O=C(Cn1c(=O)sc2ccccc21)NCc1ccco1 | 5.9
O=C(OCc1nnc(-c2ccccc2)o1)c1ccc(S(=O)(=O)NCc2ccco2)cc1 | 18.5
Cc1noc(C)c1COC(=O)c1cccc(S(=O)(=O)N2c3ccccc3CC2C)c1 (stereo unspecified) | -27.7
CNc1sc(C(=O)c2cccs2)c(N)c1-c1nc2ccccc2s1 | -32.6
CCC(=O)N1CCc2cc(S(=O)(=O)N3CCc4ccccc4C3)ccc21 | 16.8
Cc1c(C(=O)N2CCOCC2)sc2nc(-c3ccccc3)cn12 | -58.1
CC1CCCCC1NC(=O)CSc1nc2ccccc2c(=O)n1Cc1ccco1 (stereo unspecified) | 17.0
CCN1CCN(C(CNS(=O)(=O)c2ccc(OC)cc2)c2cccnc2)CC1 (stereo unspecified) | -10.8
CCOc1ccc(NC(=O)c2ccccc2OC)cc1 | -49.0
CN(C)S(=O)(=O)n1cnc(-c2ccccc2)c1-c1ccccc1 | 8.7
CCN1CCN(C(=O)c2cc3nc(-c4ccccc4)cc(C(F)(F)F)n3n2)CC1 | 10.8
CC(=O)c1sc(NC(=O)C2(F)C(F)(F)C(F)(F)C(F)(F)C(F)(F)C2(F)F)nc1C | 89.5*
COc1ccc(OC)c2sc(NC(=O)c3ccc(S(=O)(=O)N(C)C)cc3)nc12 | -15.0
O=C(O)c1cccc(N2CCCC2)c1 | 2.7
O=S1(=O)C=C(Sc2nc3cc(Cl)ccc3o2)c2ccccc21 | 75.3*
SMILES | RORa inhibitor
CN1CCN(C(=O)c2ccc(COc3ccc(Cl)cc3Cl)cc2)CC1 | -4.2
O=C(O)c1cccc(COc2ccc(CO)cc2Cl)c1 | 93.8*
Cc1cc(C(=O)Nc2c(F)cc(F)cc2Br)c(C)o1 | 17.7
Cc1c(C(=O)NCc2cccnc2)sc2nc(-c3ccccc3)cn12 | -53.5
CC1CCCC(C)N1C(=O)c1cc(-c2cccs2)on1 (stereo unspecified) | -61.2
c1ccc(-c2cn3c4c(sc3n2)CCCC4)cc1 | 73.8*
COc1ccc(OC)c(N/C(C)=C/C(=O)c2ccc(C)o2)c1 | -2.3
COc1cc2[nH]c(=O)n(Cc3ccc(C(=O)NCC4CCCO4)cc3)c(=O)c2cc1OC (stereo unspecified) | 5.9
Cc1cc(NC(=O)COc2cccc3cccnc23)no1 | -14.1
CCOc1ccc(-c2nc(CSCC(=O)NCCN3CCOCC3)c(C)o2)cc1 | 71.2*
CCN(CC)C(=O)c1sc2nc(-c3ccc(OC)cc3)cn2c1C | -98.2
COc1cccc(N2CCN(c3ncnc4c3[nH]c3ccccc34)CC2C)c1 (stereo unspecified) | 95.3*
Cn1c(-c2ccc3c(c2)OCO3)cnc1NC(=O)CCC(=O)NCCc1ccccc1 | 23.8
CC(=O)Cc1nsc(Nc2ccc3c(c2)OCCO3)n1 | -121.8
CCN(C(=O)COc1ccccc1)c1nnc(-c2cccnc2)s1 | -4.6
CC(=O)c1cc2c(cc1NC(=O)CN1CCN(c3cccc(C(F)(F)F)c3)CC1)OCO2 | 11.7
O=C(OCc1nc2ccccc2s1)c1cccs1 | -52.7
O=C(NC1CCCC1)C1C2C=CC(C2)C1C(=O)N1CCOCC1 (stereo unspecified) | 0.2
O=C(NC1=NCCS1)C1COc2ccccc2O1 (stereo unspecified) | 71.8*
COc1ccccc1C(=O)Nc1ccccn1 | -44.7
O=C(CCNS(=O)(=O)c1cccc2nsnc12)N1CC(=O)N(CCc2ccccc2)C(=O)C1 | 3.1
O=C(Nc1ncnc2sc3c(c12)CCC3)c1ccco1 | 9.0
CC(C)C(=O)Nc1ccc2c(c1)C(=O)N(CCC(=O)O)C2=O | 2.7
COc1ccc(C(=O)Nc2ccc(C)cn2)c(OC)c1 | 78.3*
CCOc1ccc(CCNC(=O)C(O)c2ccccc2)cc1 (stereo unspecified) | 3.2
SMILES | RORa inhibitor
c1ccc(-n2nc3c(ccc4cnnc43)[nH]2)cc1 | -54.7
COc1ccc(NS(=O)(=O)c2cc(C(=O)O)ccc2C)cc1 | -3.7
COc1cccc(-c2cc(C(=O)N3C(C)CCCC3C)no2)c1 (stereo unspecified) | -66.9
COc1cccc(N2CCN(c3ncnc4c3[nH]c3ccc(F)cc34)CC2C)c1 (stereo unspecified) | 95.2*
Cc1ccc(-c2nc(CS(=O)CC(=O)NCc3ccccc3)c(C)o2)cc1 (stereo unspecified) | -13.0
O=C(c1ccc(Br)cc1)C1CCc2occc2C1=O (stereo unspecified) | 0.5
COc1ccc(S(=O)(=O)CCC(=O)NC2CCCCC2)cc1 | 6.1
Cc1cccc(-n2ncc3c(N(C)Cc4ccccc4)ncnc32)c1 | -55.5
O=P(O)(O)c1ccccc1OCc1ccccc1 | -8.5
COC(=O)c1ccc(-c2ccc(CNCC(O)c3ccccc3)o2)cc1 (stereo unspecified) | -11.2
CCOC(=O)N1CCC(NC(=O)C2CCCN(Cc3nc(-c4cccc(Cl)c4)oc3C)C2)CC1 (stereo unspecified) | 63.3*
CN(C)c1nc(N)nc(Cn2ccnc2)n1 | 21.2
Cc1csc(NC(=O)CSc2nnc(-c3ccoc3C)o2)n1 | -60.6
CS(=O)(=O)N(CC(=O)NCC1CCCO1)c1ccc(F)c(Cl)c1 (stereo unspecified) | 6.4
Cc1cccc(N2CC(C(=O)Nc3ccc4c(c3)OCO4)CC2=O)c1C (stereo unspecified) | 26.5
COc1ccccc1CNC(=O)C(C)NS(=O)(=O)c1ccc(C)cc1 (stereo unspecified) | 34.2
Clc1ccc(-c2nn3c(Cn4cnc5ccccc54)nnc3s2)c(Cl)c1 | 1.3
CCC(C(=O)Nc1ccccc1OC)n1c(C(=O)OC)cc2ccsc21 (stereo unspecified) | 5.2
CCOc1ccccc1/C=c1\sc2ncnn2c1=O | -0.9
O=C(CSc1nnc(-c2cccnc2)n1-c1ccccc1)Nc1ccc2c(c1)OCO2 | -10.5
Cc1cc(-c2nnco2)c(C)n1-c1ccccc1 | -12.7
COc1ccc(S(=O)(=O)Nc2nnc(C(C)(C)C)s2)cc1 | -16.8
O=C(NC1CC1)c1ccc(-c2nc3ccccc3s2)s1 | 80.9*
c1ccc(-c2nc(N3CCCCCC3)c3ccccc3n2)nc1 | 78.7*
COc1ccc(CCn2c(=N)c(C#N)cc3c(=O)n4ccccc4nc32)cc1 | 10.2
COc1ccccc1-c1nnc2sc(-c3ccc(N(C)C)cc3)nn12 | 56.8*
Cn1nnc(NC(=O)c2cccc(OCc3ccccc3)c2)n1 | -54.2
O=C(COc1ccccc1Cl)Nc1ccc(Cl)cn1 | -62.0
